Measured values collected from several papers.
Compare with care: the assays were run in different laboratories.
Organism: Staphylococcus aureus
Effect on: microbial growth

Cc1ccc2nc(-c3ccc(Cl)cc3Cl)[nH]c2c1
MIC (broth dilution; ATCC29213 MSSA): 64 µg/mL

C/C=C(\C)c1cc(OC(=O)c2c(O)c(C)c(O)c(Cl)c2/C(C)=C/C)c(C)c(O)c1C(=O)O
MIC (broth dilution; CCARM3090): 64 µg/mL

O=[N+]([O-])c1cnc2ccccc2c1O
MIC: > 128 µg/mL

C[C@@H](Oc1cc(-c2cnn(C3CCNCC3)c2)cnc1N)c1c(Cl)ccc(F)c1Cl
MIC (NCTC8325): > 30 µM

CC(C)Oc1c(NC(=O)c2ccc(NC(=O)[C@H](CC(N)=O)NC(=O)c3ccc(NC(=O)c4ccc(C#N)c(Cl)c4)cc3)cc2)ccc(C(=O)Nc2ccc(C(=O)O)cc2)c1O
MIC (ATCC29213): < 0.03 µg/mL

CC1=NN(CNC(=O)c2ccccn2)C(=O)C1=NNn1c(-c2ccccc2)nc2ccccc2c1=O
MIC (broth dilution; 24 h): 52 µM

CCCCCCCCCC(=O)N[C@@H](Cc1c[nH]c2ccccc12)C(=O)N[C@H](CC(N)=O)C(=O)N[C@@H](CC(=O)O)C(=O)N[C@@H]1C(=O)NCC(=O)N[C@@H](CCCN)C(=O)N[C@@H](CC(=O)O)C(=O)N[C@H](C)C(=O)N[C@@H](CC(=O)O)C(=O)NCC(=O)N[C@H](CO)C(=O)N[C@@H]([C@H](C)CC(=O)O)C(=O)N[C@@H](CC(=O)c2ccccc2N)C(=O)O[C@@H]1C
MIC (NCTC8325): 1.2 µM

C/C=C(\C)c1cc(O)c(C)c(OC(=O)c2c(C)c(Cl)c(O)c(Cl)c2O)c1
MIC (broth dilution; 6917): 8 µg/mL

CN(C)c1ccc(-c2nc3ccccc3[nH]2)cc1
MIC (broth dilution; ATCC29213 MSSA): 64 µg/mL

CCn1cc(-c2ccnc3[nH]c(-c4cccc(CN(C)C)c4)cc23)c(-c2ccc(NC(=O)N(C)C)cc2)n1
MIC (NCTC8325): > 30 µM

O=C1C=CC(=O)c2c1ccc1c2[nH]c2ccccc21
MIC (ATCC29213): 4 µg/mL

O=C(O)CN1C(=O)/C(=C/c2c3ccccc3c(-c3ccc(N(c4ccccc4)c4ccccc4)cc3)c3ccccc23)SC1=S
MIC (broth dilution; ATCC6538): > 1000 µg/mL

COc1cc(Nc2ncc(F)c(Nc3ccc4c(n3)NC(=O)C(C)(C)O4)n2)cc(OC)c1OC
MIC (NCTC8325): > 30 µM

O=C(CCCN1CCC(O)(c2ccc(Cl)cc2)CC1)c1ccc(Br)cc1
MIC: > 128 µg/mL

Cc1ccc(C)n1-c1ccc(-c2nnc(S)s2)cc1
MIC (broth dilution; ATCC11632; 18 h): 1 µg/mL

Cc1cccc(NCc2ccc(Oc3ccccn3)cc2)c1
MIC: > 6.2 µg/mL

O=C(c1ccc(/C=C/c2n[nH]c3ccccc23)cc1)N1CCNCC1
MIC (NCTC8325): > 30 µM

O=C(O)CN1C(=O)/C(=C/c2ccc(-c3ccc(N(c4ccccc4)c4ccccc4)cc3)cc2)NC1=S
MIC (broth dilution; ATCC43300): 1.95 µg/mL

O=C(Nc1ccc(Cl)c(C(F)(F)F)c1)N1CCc2ccccc2C1
MIC (NCTC8325; 24 h): 30 µM

COc1c(C)c(OCc2ccccc2)c(C)c(O)c1C(=O)/C=C/c1ccccc1
MIC (broth dilution; ATCC25923): 5000 µg/mL

CC(C)Oc1c(NC(=O)c2ccc(NC(=O)[C@H](CC(N)=O)NC(=O)c3ccc(NC(=O)c4ccc(C#N)nc4)cc3)cc2)ccc(C(=O)Nc2ccc(C(=O)O)cc2)c1O
MIC (ATCC29213): 64 µg/mL

C[C@@H](O)[C@H]1C(=O)N2C(C(=O)O)=C(SCCN=CN)C[C@H]12
MIC (MRSA): 32 µg/mL
